Assay results as given in ChEMBL document CHEMBL1140956, “Syntheses of 4-(indole-3-yl)quinazolines: a new class of epidermal growth factor receptor tyrosine kinase inhibitors” (Eur J Med Chem, 2008).

Experiments:
[1] = tested on: A498; assay: Growth inhibition of human A498 cells after 72 hrs by SRB assay; type: functional; conditions: A498, 48 h, in the assay text read “48 hrs” for “72 hrs”
Procedure, shortened: (§1)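 NCI 60-cell-line screen. Cells were grown in RPMI 1640 with 5% fetal bovine serum, plated at 5000–40 000 cells/well by doubling time, and held 24 h at 37 °C, 5% CO2. Time-zero plates were TCA-fixed when the DMSO-solubilized drug was added at five concentrations (10-fold or ½-log dilutions). After 48 h, cells were fixed with cold TCA and stained with 0.4% SRB in 1% acetic acid. Bound dye was dissolved in 10 mM trizma base and read at 515 nm. Percentage growth was calculated relative to time-zero and control.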

[2] = tested on: ACHN; assay: Growth inhibition of human ACHN cells after 72 hrs by SRB assay; type: functional; conditions: 48 h, in the assay text read “48 hrs” for “72 hrs”; procedure, shortened: as §1
[3] = tested on: HOP-92; assay: Growth inhibition of human HOP92 cells after 72 hrs by SRB assay; type: functional; conditions: HOP-92, 48 h, in the assay text read “48 hrs” for “72 hrs”; procedure, shortened: as §1
[4] = tested on: IGROV-1; assay: Growth inhibition of human IGROV1 cells after 72 hrs by SRB assay; type: functional; conditions: IGROV-1, 48 h, in the assay text read “48 hrs” for “72 hrs”; procedure, shortened: as §1
[5] = tested on: NCI-H322M; assay: Growth inhibition of human NCI-H322M cells after 72 hrs by SRB assay; type: functional; conditions: 48 h, in the assay text read “48 hrs” for “72 hrs”; procedure, shortened: as §1
[6] = tested on: PC-3; assay: Growth inhibition of human PC3 cells after 72 hrs by SRB assay; type: functional; conditions: PC-3, 48 h, in the assay text read “48 hrs” for “72 hrs”; procedure, shortened: as §1
[7] = tested on: TK-10; assay: Growth inhibition of human TK10 cells after 72 hrs by SRB assay; type: functional; conditions: TK-10, 48 h, in the assay text read “48 hrs” for “72 hrs”; procedure, shortened: as §1
[8] = molecular target: Epidermal growth factor receptor (Homo sapiens, UniProt P00533); assay: Inhibition of human EGFR tyrosine kinase activity
[9] = tested on: HT-29; assay: Growth inhibition of human HT29 cells after 72 hrs by SRB assay; type: functional; conditions: HT-29, 48 h, in the assay text read “48 hrs” for “72 hrs”; procedure, shortened: as §1
[10] = tested on: SNB-75; assay: Growth inhibition of human SNB75 cells after 72 hrs by SRB assay; type: functional; conditions: SNB-75, 48 h, in the assay text read “48 hrs” for “72 hrs”; procedure, shortened: as §1
[11] = tested on: SK-OV-3; assay: Growth inhibition of human SKOV3 cells after 72 hrs by SRB assay; type: functional; conditions: SK-OV-3, 48 h, in the assay text read “48 hrs” for “72 hrs”; procedure, shortened: as §1
[12] = molecular target: Receptor tyrosine-protein kinase erbB-2 (Homo sapiens) (UniProt P04626); assay: Inhibition of human HER2 tyrosine kinase activity at 100 nM
[13] = tested on: EKVX; assay: Growth inhibition of human EKVX cells after 72 hrs by SRB assay; type: functional; conditions: 48 h, in the assay text read “48 hrs” for “72 hrs”; procedure, shortened: as §1

Epidermal growth factor receptor, sequence (P00533 whole entry): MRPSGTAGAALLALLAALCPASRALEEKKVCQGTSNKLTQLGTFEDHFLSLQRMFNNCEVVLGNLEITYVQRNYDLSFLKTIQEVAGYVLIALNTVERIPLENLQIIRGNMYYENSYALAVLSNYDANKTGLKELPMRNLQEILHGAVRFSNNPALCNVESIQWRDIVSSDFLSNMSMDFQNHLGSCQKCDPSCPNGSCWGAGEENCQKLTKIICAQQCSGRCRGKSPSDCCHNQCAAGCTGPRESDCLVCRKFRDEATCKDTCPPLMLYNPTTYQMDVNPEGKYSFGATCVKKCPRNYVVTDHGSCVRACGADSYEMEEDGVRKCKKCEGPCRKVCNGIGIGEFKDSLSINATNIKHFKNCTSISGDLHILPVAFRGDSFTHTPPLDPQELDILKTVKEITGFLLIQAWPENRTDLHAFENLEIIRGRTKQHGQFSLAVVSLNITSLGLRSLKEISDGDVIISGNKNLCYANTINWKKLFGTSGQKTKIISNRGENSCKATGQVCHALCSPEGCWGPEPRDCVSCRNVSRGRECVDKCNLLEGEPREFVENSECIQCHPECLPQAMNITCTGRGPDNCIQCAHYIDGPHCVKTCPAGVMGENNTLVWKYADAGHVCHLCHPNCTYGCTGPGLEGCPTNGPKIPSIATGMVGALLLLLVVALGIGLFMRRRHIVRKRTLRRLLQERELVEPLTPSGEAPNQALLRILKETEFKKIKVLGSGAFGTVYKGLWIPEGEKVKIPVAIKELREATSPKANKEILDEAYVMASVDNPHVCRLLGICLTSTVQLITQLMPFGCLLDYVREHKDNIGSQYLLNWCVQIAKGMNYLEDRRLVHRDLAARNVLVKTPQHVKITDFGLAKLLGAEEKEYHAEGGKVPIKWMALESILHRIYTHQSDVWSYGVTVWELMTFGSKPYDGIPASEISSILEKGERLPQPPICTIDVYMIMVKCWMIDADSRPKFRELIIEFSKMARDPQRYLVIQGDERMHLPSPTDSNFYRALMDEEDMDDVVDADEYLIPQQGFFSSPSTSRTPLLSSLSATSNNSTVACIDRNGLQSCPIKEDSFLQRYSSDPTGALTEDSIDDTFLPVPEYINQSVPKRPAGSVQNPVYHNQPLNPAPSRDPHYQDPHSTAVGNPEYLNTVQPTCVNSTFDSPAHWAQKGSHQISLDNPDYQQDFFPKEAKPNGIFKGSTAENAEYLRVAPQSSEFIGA
Receptor tyrosine-protein kinase erbB-2 (Homo sapiens), sequence (P04626 whole entry): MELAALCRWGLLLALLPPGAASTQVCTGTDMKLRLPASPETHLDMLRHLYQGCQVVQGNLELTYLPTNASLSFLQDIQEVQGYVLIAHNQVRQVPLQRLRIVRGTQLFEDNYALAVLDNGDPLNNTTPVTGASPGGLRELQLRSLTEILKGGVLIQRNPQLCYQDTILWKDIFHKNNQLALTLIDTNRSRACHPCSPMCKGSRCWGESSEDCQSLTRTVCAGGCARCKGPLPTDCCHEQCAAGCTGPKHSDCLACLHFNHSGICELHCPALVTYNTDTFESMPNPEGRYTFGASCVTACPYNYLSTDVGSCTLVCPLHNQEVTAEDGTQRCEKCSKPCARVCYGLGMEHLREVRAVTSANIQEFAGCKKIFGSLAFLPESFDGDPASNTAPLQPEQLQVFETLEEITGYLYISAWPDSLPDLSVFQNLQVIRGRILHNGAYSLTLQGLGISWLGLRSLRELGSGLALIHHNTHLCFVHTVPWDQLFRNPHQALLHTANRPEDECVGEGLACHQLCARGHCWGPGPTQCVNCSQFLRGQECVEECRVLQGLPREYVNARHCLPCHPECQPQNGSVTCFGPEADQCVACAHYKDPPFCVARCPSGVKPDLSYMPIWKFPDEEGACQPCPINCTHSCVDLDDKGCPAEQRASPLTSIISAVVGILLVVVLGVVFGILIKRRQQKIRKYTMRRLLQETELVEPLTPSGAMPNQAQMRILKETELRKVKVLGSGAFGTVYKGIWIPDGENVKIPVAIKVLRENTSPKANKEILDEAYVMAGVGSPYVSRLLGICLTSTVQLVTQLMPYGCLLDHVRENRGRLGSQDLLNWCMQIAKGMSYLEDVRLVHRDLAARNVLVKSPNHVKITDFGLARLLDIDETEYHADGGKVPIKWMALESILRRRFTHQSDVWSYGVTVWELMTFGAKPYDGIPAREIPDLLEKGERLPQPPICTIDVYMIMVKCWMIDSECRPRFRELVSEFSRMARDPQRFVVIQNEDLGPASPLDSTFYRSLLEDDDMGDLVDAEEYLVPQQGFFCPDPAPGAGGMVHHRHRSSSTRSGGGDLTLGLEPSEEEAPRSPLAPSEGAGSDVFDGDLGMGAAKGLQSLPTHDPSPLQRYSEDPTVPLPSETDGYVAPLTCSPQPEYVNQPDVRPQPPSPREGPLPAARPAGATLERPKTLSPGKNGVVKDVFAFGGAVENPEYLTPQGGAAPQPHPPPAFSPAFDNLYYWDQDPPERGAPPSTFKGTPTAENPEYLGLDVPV

SMILES	GI50 [1]	GI50 [2]	GI50 [3]	GI50 [4]	GI50 [5]	GI50 [6]	GI50 [7]	IC50 [8]	GI50 [9]	GI50 [10]	GI50 [11]	inhibition [12]	GI50 [13]
COc1cc2ncnc(-c3c[nH]c4cc(F)c(Cl)cc34)c2cc1OC	492 nM	222 nM	1750 nM	424 nM	255 nM	766 nM	325 nM	209 nM	848 nM	204 nM	711 nM	3%	410 nM
COc1cc2ncnc(-c3c[nH]c4cc(F)c(Cl)cc34)c2cc1OCCCN1CCOCC1	2900 nM	215 nM	504 nM	108 nM	38 nM	490 nM	97.6 nM	333 nM	3700 nM	49.3 nM	592 nM	19%	89.7 nM
COc1cc2ncnc(-c3c[nH]c4ccc(Br)cc34)c2cc1OC								131 nM					
COc1cc2ncnc(-c3c[nH]c4cc(F)c(C)cc34)c2cc1OC								533 nM					
COCCOc1cc2ncnc(-c3c[nH]c4cc(F)c(Cl)cc34)c2cc1OCCOC								472 nM					
